Results: publication PMC7271564 (Haematologica, 2019)
“Also recorded” adds a separate entry of the source.

Experiments:
CD138+CD38- plasma cells = assay: HTFC drug sensitivity assay, plasma cell subset; type: cell-based, human; conditions: CD138+CD38- plasma cells compared to CD138+CD38+ or other cells, MM samples
In short: (§1)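 Cohort I comprised 16 samples: 3 healthy PB, 3 AML and 10 MM. Samples were tested in 96-well plates against six compounds by no-wash high-throughput flow cytometry (iQue Screener PLUS). Two antibody panels defined up to ten subsets, including CD138+CD38± plasma cells and CD34+CD38± progenitors. Per-population cell counts gave dose–response curves, from which DSS and IC50 were derived. Results were shown as mean±SEM per disease group.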

monocytes (CD14+) = assay: HTFC drug sensitivity assay, monocytes; type: cell-based, human; conditions: for response of monocytes, in words: mean of 16 samples (3 healthy, 3 AML, 10 MM), Cohort I
In short: (§2)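 Three healthy PB samples were screened ex vivo with 71 compounds at 5 concentrations in 384-well plates. The assay was a no-wash multiplexed flow cytometry run on an iQue Screener PLUS. Six subsets were gated by surface antigen: CD19+, CD56+, CD3+CD4+, CD3+CD8+, CD3+CD56+ and CD14+. Cell counts per subset gave dose–response curves, and DSS was derived from these.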

CD19+/B cells = assay: High throughput no-wash flow cytometry; type: cell-based, human; conditions: for sensitivity compared to other cell types, in words: B cells, three healthy PB samples, 71-drug screen
CD56+/NK cells = assay: HTFC drug sensitivity assay, NK cells; type: cell-based, human; conditions: for sensitivity compared to other cell types, in words: NK cells, three healthy PB samples, 71-drug screen
In short: as §2

[1] = test system: CD34+CD38+ cells (CPC/blast); assay: HTFC drug sensitivity assay, progenitor/blast cells; type: cell-based; conditions: Homo sapiens
CD34+CD38- cells (HSC) = assay: HTFC drug sensitivity assay, hematopoietic stem cells; type: cell-based, human; conditions: CD34+CD38- cells from healthy donors (BM, n=2)
T-cell subsets (CD3+) = assay: HTFC drug sensitivity assay, T-cell subsets; type: cell-based, human
In short: as §1

[2] = test system: T-cell malignancies (primary samples); assay: CellTiter-Glo viability assay; type: cell-based, human; conditions: similar to healthy T cells
In short: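 Primary BM aspirates from leukemia patients (Cohort III, n=281 total), with T-PLL samples tested as enriched CD8+ cells, were exposed to the drug panel. The endpoint was CellTiter-Glo luminescent viability. Luminescence was fitted to dose–response curves, from which a drug sensitivity score (DSS) was calculated. Comparison was against bead-enriched healthy BM CD3+ cells.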

SMILES: CC(C)C[C@H](NC(=O)[C@H](Cc1ccccc1)NC(=O)c1cnccn1)B(O)O [bortezomib]
- ex vivo response, in words (CD138+CD38- plasma cells): resistant

SMILES: Cc1nc(Nc2ncc(C(=O)Nc3c(C)cccc3Cl)s2)cc(N2CCN(CCO)CC2)n1 [dasatinib]
- drug response profile (DSS clustering), in words (monocytes (CD14+); monocytes, three healthy PB samples, 71-drug screen): selective sensitivity

SMILES: C[C@@H]1C[C@H]2[C@@H]3CCC4=CC(=O)C=C[C@]4(C)[C@@]3(F)[C@@H](O)C[C@]2(C)[C@@]1(O)C(=O)CO [dexamethasone]
- sensitivity compared to other cell types, in words (CD19+/B cells): higher sensitivity
- effect on cell count, in words (CD19+/B cells; CD19+ cells, Cohort I samples): depleted
- effect on CD14+ cell count, in words (monocytes (CD14+); Cohort I samples): dose-dependent increase
- response of monocytes, in words (monocytes (CD14+)): resistant
- effect on cell count, in words (CD56+/NK cells; CD56+ cells, Cohort I samples): depleted
- sensitivity compared to other cell types, in words (CD56+/NK cells): higher sensitivity

SMILES: CO[C@@H]1[C@H](N(C)C(=O)c2ccccc2)C[C@H]2O[C@]1(C)n1c3ccccc3c3c4c(c5c6ccccc6n2c5c31)C(=O)NC4 [midostaurin]
- IC50 [1]: 16 nM
- sensitivity compared to other cell types, in words (CD19+/B cells): higher sensitivity
- sensitivity, in words (CD34+CD38- cells (HSC)): insensitive; also recorded: no effect
- sensitivity compared to other cell types, in words (CD56+/NK cells): higher sensitivity

SMILES: CC1(C)CCC(c2ccc(Cl)cc2)=C(CN2CCN(c3ccc(C(=O)NS(=O)(=O)c4ccc(N[C@H](CCN5CCOCC5)CSc5ccccc5)c(S(=O)(=O)C(F)(F)F)c4)cc3)CC2)C1 [navitoclax]
- response of monocytes, in words (monocytes (CD14+)): resistant

SMILES: COc1ncc(-c2ccc3nccc(-c4ccnnc4)c3c2)cc1NS(=O)(=O)c1ccc(F)cc1F [omipalisib]
- sensitivity, in words (T-cell subsets (CD3+); T-cell subsets, Cohort I samples): insensitive
- effect on CD3+ cell count, in words (T-cell subsets (CD3+); at concentrations of 10 and 100 nM): increase
- response (DSS), in words [2]: no response

SMILES: CC1(C)CCC(CN2CCN(c3ccc(C(=O)NS(=O)(=O)c4ccc(NCC5CCOCC5)c([N+](=O)[O-])c4)c(Oc4cnc5[nH]ccc5c4)c3)CC2)=C(c2ccc(Cl)cc2)C1 [venetoclax]
- sensitivity compared to other cell types, in words (CD19+/B cells): higher sensitivity
- response of monocytes, in words (monocytes (CD14+)): resistant
- sensitivity compared to other cell types, in words (CD56+/NK cells): higher sensitivity
